Experimental data from ChEMBL document CHEMBL3593234, “Lanostane Triterpenes from the Tibetan Medicinal Mushroom Ganoderma leucocontextum and Their Inhibitory Effects on HMG-CoA Reductase and α-Glucosidase” (J Nat Prod, 2015).

Legend:
[1] = target: T1, 3-hydroxy-3-methylglutaryl-coenzyme A reductase (Sus scrofa, UniProt Q1W675); test: Inhibition of pig liver microsomes HMG-CoA reductase incubated for 5 mins in using HMG-CoA and NADPH by colorimetric method
T1 sequence (Q1W675 whole entry): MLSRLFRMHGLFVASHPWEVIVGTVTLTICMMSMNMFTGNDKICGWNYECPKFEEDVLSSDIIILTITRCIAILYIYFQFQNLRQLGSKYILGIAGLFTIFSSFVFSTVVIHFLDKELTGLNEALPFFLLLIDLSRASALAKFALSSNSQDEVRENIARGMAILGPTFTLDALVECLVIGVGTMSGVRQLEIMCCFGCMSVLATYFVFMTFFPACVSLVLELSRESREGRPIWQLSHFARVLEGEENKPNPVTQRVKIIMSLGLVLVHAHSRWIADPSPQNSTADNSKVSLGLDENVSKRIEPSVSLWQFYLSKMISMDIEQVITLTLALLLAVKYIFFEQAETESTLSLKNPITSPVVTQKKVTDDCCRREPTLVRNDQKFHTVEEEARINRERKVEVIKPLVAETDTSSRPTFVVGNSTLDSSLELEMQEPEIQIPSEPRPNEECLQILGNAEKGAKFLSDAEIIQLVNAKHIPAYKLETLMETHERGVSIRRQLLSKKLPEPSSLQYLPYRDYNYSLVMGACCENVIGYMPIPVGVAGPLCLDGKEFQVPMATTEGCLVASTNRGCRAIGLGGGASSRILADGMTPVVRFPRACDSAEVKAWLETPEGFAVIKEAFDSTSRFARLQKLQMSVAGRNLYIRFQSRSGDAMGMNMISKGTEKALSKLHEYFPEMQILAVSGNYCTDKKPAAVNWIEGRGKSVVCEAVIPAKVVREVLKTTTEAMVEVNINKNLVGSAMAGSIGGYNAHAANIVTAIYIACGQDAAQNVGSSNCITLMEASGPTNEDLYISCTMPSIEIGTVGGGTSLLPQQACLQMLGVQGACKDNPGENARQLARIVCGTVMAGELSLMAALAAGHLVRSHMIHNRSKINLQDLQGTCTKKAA
Method in brief: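 Pig liver microsomal HMG-CoA reductase at about 4 U/mL final, with compound at 2.5–80 μM final and 200 μM HMG-CoA. Buffer was 0.1 mol/L potassium phosphate pH 7.0 with EDTA, dithiothreitol and BSA. After 5 min at 37 °C, 100 μM NADPH was added for 15 min at 37 °C. Absorbance was read at 340 nm, with percent inhibition from blank-corrected OD.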

[2] = Inhibition of Baker's yeast alpha-glucosidase; design: species or system Saccharomyces cerevisiae
Method in brief: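 Baker's yeast α-glucosidase assay read by absorbance at 405 nm. Control wells got phosphate buffer instead of compound, and blanks got buffer instead of enzyme. Percent inhibition was calculated from blank-corrected OD of test versus control wells.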

K562 = test: Cytotoxicity against human K562 cells by MTT method; type: functional, cell-based
PC-3 = test: Cytotoxicity against human PC3 cells by MTT method; type: functional, cell-based
[3] = Inhibition of alpha-glucosidase in rat intestinal mucosa pre-incubated for 40 mins using p-nitrophenyl-alpha-D-glucopyranoside substrate; type: tissue-based
Method in brief: (§1)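 Rat intestinal mucosa powder (1.0 g) was suspended in 3 mL 0.9% saline and sonicated at 4 °C (12 × 30 s), then spun at 10000g, 4 °C, 30 min; the supernatant served as enzyme. Compound in DMSO was mixed with substrate (maltose, sucrose or p-nitrophenyl-α-D-glucopyranoside) in 0.1 M phosphate buffer pH 6.9 and preincubated 40 min. Glucose was read by GOD kit at 550 nm, with blank-corrected percent inhibition.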

[4] = target: Sucrase-isomaltase, intestinal (Rattus norvegicus, UniProt P23739); test: Inhibition of sucrase in rat intestinal mucosa pre-incubated for 40 mins using sucrose substrate; type: tissue-based; method in brief: as §1
Sequence of Sucrase-isomaltase, intestinal (P23739 1-1013 limits assumed): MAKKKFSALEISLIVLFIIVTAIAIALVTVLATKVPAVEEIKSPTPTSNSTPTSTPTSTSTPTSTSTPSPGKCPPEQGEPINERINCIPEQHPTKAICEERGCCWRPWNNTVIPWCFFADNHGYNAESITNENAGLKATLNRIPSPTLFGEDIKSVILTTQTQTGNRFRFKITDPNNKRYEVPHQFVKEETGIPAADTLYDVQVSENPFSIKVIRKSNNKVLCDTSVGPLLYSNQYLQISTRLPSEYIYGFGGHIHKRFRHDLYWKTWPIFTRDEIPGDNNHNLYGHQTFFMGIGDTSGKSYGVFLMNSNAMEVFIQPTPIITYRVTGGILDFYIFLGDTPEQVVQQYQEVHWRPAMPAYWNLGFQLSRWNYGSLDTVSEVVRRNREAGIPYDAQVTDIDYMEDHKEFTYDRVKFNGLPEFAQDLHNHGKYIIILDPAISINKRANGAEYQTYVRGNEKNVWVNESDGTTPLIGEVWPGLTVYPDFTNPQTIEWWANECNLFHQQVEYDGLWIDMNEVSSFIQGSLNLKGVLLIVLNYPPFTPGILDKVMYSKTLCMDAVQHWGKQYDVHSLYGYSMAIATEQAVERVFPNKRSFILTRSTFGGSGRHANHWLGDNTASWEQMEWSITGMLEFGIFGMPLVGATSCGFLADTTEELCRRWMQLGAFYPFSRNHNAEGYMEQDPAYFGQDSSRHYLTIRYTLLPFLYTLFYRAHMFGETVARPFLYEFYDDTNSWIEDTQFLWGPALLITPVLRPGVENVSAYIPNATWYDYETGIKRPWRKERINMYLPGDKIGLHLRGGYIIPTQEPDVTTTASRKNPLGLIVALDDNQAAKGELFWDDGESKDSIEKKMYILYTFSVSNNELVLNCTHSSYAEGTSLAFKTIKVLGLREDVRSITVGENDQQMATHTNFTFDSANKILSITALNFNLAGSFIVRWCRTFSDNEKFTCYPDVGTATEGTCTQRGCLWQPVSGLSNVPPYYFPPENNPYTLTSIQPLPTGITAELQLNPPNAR
Sequence of Sucrase-isomaltase, intestinal (P23739 1014-1841 limits assumed): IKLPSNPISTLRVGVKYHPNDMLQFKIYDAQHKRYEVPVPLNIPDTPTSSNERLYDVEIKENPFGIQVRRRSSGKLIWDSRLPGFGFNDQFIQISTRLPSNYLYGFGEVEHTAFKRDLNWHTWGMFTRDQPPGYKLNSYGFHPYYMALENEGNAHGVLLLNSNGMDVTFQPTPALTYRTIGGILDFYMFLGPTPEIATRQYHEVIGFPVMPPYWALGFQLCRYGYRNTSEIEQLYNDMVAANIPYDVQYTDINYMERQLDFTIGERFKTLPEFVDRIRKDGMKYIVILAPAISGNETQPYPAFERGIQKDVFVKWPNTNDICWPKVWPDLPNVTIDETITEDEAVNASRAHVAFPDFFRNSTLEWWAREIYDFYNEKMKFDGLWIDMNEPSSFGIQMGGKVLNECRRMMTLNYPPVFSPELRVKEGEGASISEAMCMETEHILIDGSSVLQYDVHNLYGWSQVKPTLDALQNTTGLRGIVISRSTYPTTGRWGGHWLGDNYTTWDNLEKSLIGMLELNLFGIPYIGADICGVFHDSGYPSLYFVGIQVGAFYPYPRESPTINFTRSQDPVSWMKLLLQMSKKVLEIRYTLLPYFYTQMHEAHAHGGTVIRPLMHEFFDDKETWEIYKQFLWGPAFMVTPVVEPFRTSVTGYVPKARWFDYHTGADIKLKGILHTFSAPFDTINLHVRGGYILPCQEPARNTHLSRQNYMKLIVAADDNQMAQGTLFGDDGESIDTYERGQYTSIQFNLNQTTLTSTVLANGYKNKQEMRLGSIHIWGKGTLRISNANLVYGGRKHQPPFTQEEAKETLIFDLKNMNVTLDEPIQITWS

| SMILES | IC50 [1] | IC50 [2] | IC50 [3] | IC50 [4] | IC50 (K562; Homo sapiens, K562) | IC50 (PC-3; Homo sapiens, PC-3) | IC50 (K562; k562) | IC50 (PC-3; pc-3) |
| --- | --- | --- | --- | --- | --- | --- | --- | --- |
| C/C(=C/CC[C@@H](C)[C@H]1CC[C@@]2(C)C3=C(CC[C@]12C)[C@@]1(C)CCC(=O)C(C)(C)[C@@H]1CC3=O)C(=O)O (stereo in doubt; 18) [GANODERIC ACID DM] | 9.5 µM | > 50 µM |  |  |  | 81.6 µM | 18.8 µM |  |
| CC(=O)O[C@H]1C(=O)[C@@]2(C)[C@H]([C@H](OC(=O)c3ccccc3)[C@]3(O)C[C@H](OC(=O)[C@H](O)[C@@H](NC(=O)c4ccccc4)c4ccccc4)C(C)=C1C3(C)C)[C@]1(OC(C)=O)CO[C@@H]1C[C@@H]2O [PACLITAXEL] |  |  |  |  | 0.9 µM |  |  |  |
| C[C@H]1O[C@H](O[C@H]2[C@H](O)[C@@H](O)[C@@H](O[C@H]3[C@H](O)[C@@H](O)C(O)O[C@@H]3CO)O[C@@H]2CO)[C@H](O)[C@@H](O)[C@@H]1N[C@H]1C=C(CO)[C@@H](O)[C@H](O)[C@H]1O (stereo partly drawn) [ACARBOSE] |  | 273 µM |  |  |  |  |  |  |
| C/C(=C/CC[C@@H](C)[C@H]1CC[C@@]2(C)C3=C(C(O)C[C@]12C)[C@@]1(C)CCC(=O)C(C)(C)[C@@H]1CC3=O)C(=O)O (stereo partly drawn) | > 100 µM | > 50 µM |  |  | > 200 µM | > 200 µM |  |  |
| C[C@H](CCC=C(CO)CO)[C@H]1CC[C@@]2(C)C3=C(C(=O)C[C@]12C)[C@@]1(C)CCC(=O)C(C)(C)[C@@H]1C[C@@H]3O | > 100 µM | > 50 µM |  |  | 11.4 µM | 132 µM |  |  |
| C/C(=C/CC[C@@H](C)[C@H]1CC[C@@]2(C)C3=C(CC[C@]12C)[C@@]1(C)CCC(=O)C(C)(C)[C@@H]1CC3=O)C(=O)O (stereo in doubt; 21) [GANODERIC ACID DM] | 56.1 µM |  |  |  |  |  | 55.4 µM | 149 µM |
| C/C(=C\CC[C@@H](C)[C@H]1CC[C@@]2(C)C3=CC[C@H]4C(C)(C)[C@@H](O)CC[C@]4(C)C3=CC[C@]12C)C(=O)O [GANODERIC ACID Y] | 8.6 µM | > 50 µM |  |  | 17.5 µM | 180 µM |  |  |
| C/C(=C\CC[C@@H](C)[C@H]1CC[C@@]2(C)C3=C(CC[C@]12C)[C@@]1(C)CCC(=O)C(C)(C)[C@@H]1CC3=O)CO [GANODERONE A] | > 100 µM | 13.7 µM |  |  | 27.7 µM | 28.5 µM |  |  |
| C[C@H](CCC=C(CO)CO)[C@H]1CC[C@@]2(C)C3=C(C(=O)C[C@]12C)[C@@]1(C)CCC(=O)C(C)(C)[C@@H]1CC3=O | 32.9 µM | > 50 µM |  |  | 115 µM | 24.2 µM |  |  |
| COc1cccc2c1C(=O)c1c(O)c3c(c(O)c1C2=O)C[C@@](O)(C(=O)CO)C[C@@H]3O[C@H]1C[C@H](N)[C@H](O)[C@H](C)O1 [DOXORUBICIN] |  |  |  |  |  | 2 µM |  |  |
| C/C(=C/CC[C@@H](C)[C@H]1CC[C@@]2(C)C3=CC[C@H]4C(C)(C)C(=O)CC[C@]4(C)C3=CC[C@]12C)C(=O)O [GANODERIC ACID S] | 12.5 µM | > 50 µM |  |  | 65.2 µM | 75.2 µM |  |  |
| C[C@H](CC[C@H](O)[C@](C)(O)CO)[C@H]1CC[C@@]2(C)C3=CC[C@H]4C(C)(C)C(=O)CC[C@]4(C)C3=CC[C@]12C [GANODERMANONTRIOL] | 16.8 µM | > 50 µM |  |  | 80.9 µM | 106 µM |  |  |
| C[C@H](CCC=C(CO)CO)[C@H]1CC[C@@]2(C)C3=C(CC[C@]12C)[C@@]1(C)CCC(=O)C(C)(C)[C@@H]1CC3=O | 12.6 µM | > 50 µM |  |  | 41.6 µM | > 200 µM |  |  |
| C[C@H](CCC=C(CO)CO)[C@H]1CC[C@@]2(C)C3=CC[C@H]4C(C)(C)C(=O)CC[C@]4(C)C3=CC[C@]12C [GANODERIOL F] | > 100 µM | > 50 µM |  |  | 54.9 µM | 79.5 µM |  |  |

More lines, main results first:

| IC50 [1] | IC50 [2] | IC50 [3] | IC50 [4] | SMILES | IC50 (K562; Homo sapiens, K562) | IC50 (PC-3; Homo sapiens, PC-3) | IC50 (K562; k562) | IC50 (PC-3; pc-3) |
| --- | --- | --- | --- | --- | --- | --- | --- | --- |
| > 100 µM | 12.7 µM |  |  | C/C(=C\CC[C@@H](C)[C@H]1CC(=O)[C@@]2(C)C3=C(C(=O)[C@H](O)[C@]12C)[C@@]1(C)CCC(=O)[C@@](C)(CO)[C@@H]1C[C@@H]3O)C(=O)O | > 200 µM | > 200 µM |  |  |
| > 100 µM | > 50 µM | > 50 µM | > 50 µM | CC(C)=CCC/C(C)=C/CC/C(=C\Cc1cc(O)ccc1O)C(=O)O[C@@H](CC[C@@H](C)[C@H]1CC[C@@]2(C)C3=CC[C@H]4C(C)(C)C(=O)CC[C@]4(C)C3=CC[C@]12C)[C@](C)(O)CO | 104 µM | > 200 µM |  |  |
| > 100 µM | > 50 µM |  |  | C[C@H](CCC=C(CO)CO)[C@H]1C[C@@H](O)[C@@]2(C)C3=C(C(=O)C[C@]12C)[C@@]1(C)CCC(=O)C(C)(C)[C@@H]1CC3 | > 200 µM | > 200 µM |  |  |
| > 100 µM | > 50 µM |  |  | C[C@H](CCC=C(CO)CO)[C@H]1C[C@@H](O)[C@@]2(C)C3=CC[C@H]4C(C)(C)C(=O)CC[C@]4(C)C3=CC[C@]12C | 76.6 µM | 103 µM |  |  |
| 97.5 µM | > 50 µM |  |  | CC(=O)O[C@H]1C(=O)C2=C([C@@H](O)C[C@H]3[C@](C)(CO)C(=O)CC[C@]23C)[C@]2(C)C(=O)C[C@H]([C@H](C)CC/C=C(\C)C(=O)O)[C@@]12C | 147 µM | 88.3 µM |  |  |
| 24.1 µM | 2.5 µM | 8.1 µM | 22.5 µM | CC(C)=CCC/C(C)=C/CC/C(=C/Cc1cc(O)ccc1O)C(=O)O[C@@H](CC[C@@H](C)[C@H]1CC[C@@]2(C)C3=CC[C@H]4C(C)(C)C(=O)CC[C@]4(C)C3=CC[C@]12C)[C@](C)(O)CO | 48.4 µM | 14.4 µM |  |  |
| 26.4 µM | > 50 µM |  |  | CC(=O)O[C@H]1C(=O)C2=C([C@@H](O)C[C@H]3[C@](C)(COC(=O)C[C@@](C)(O)CC(=O)O)C(=O)CC[C@]23C)[C@]2(C)C(=O)C[C@H]([C@H](C)CC/C=C(\C)C(=O)O)[C@@]12C | 12.3 µM | 110 µM |  |  |
| 32.1 µM |  |  |  | CC(C)c1c(C(=O)Nc2ccccc2)c(-c2ccccc2)c(-c2ccc(F)cc2)n1CC[C@@H](O)C[C@@H](O)CC(=O)O [ATORVASTATIN] |  |  |  |  |
| 10.7 µM | > 50 µM |  |  | C/C(=C\CC[C@@H](C)[C@H]1CC(=O)[C@@]2(C)C3=C(C(=O)[C@H](O)[C@]12C)[C@@]1(C)CCC(=O)[C@@](C)(COC(=O)C[C@@](C)(O)CC(=O)O)[C@@H]1CC3=O)C(=O)O | 22.6 µM | > 200 µM |  |  |
| 17.1 µM | > 50 µM |  |  | C/C(=C\CC[C@@H](C)[C@H]1CC[C@@]2(C)C3=C(C(=O)C[C@]12C)[C@@]1(C)CCC(=O)[C@@](C)(CO)[C@@H]1C[C@@H]3O)C(=O)O | 17.8 µM | > 200 µM |  |  |
| 26.6 µM | > 50 µM |  |  | CC(=O)O[C@H]1C(=O)C2=C([C@@H](O)C[C@H]3[C@](C)(CO)C(=O)CC[C@]23C)[C@]2(C)CC[C@H]([C@H](C)CC/C=C(\C)C(=O)O)[C@@]12C | > 200 µM | > 200 µM |  |  |
| 20.5 µM | > 50 µM |  |  | CC(=O)O[C@H]1C(=O)C2=C(C(=O)C[C@H]3[C@](C)(CO)C(=O)CC[C@]23C)[C@]2(C)C(=O)C[C@H]([C@H](C)CC/C=C(\C)C(=O)O)[C@@]12C | 18.2 µM | > 200 µM |  |  |
| 66.9 µM | > 50 µM |  |  | C/C(=C\CC[C@@H](C)[C@H]1CC[C@@]2(C)C3=C(C(=O)[C@H](O)[C@]12C)[C@@]1(C)CCC(=O)[C@@](C)(CO)[C@@H]1C[C@@H]3O)C(=O)O | 19.7 µM | > 200 µM |  |  |
| 13.3 µM | > 50 µM |  |  | C/C(=C\CC[C@@H](C)[C@H]1CC(=O)[C@@]2(C)C3=C(C(=O)C[C@]12C)[C@@]1(C)CCC(=O)[C@@](C)(COC(=O)C[C@@](C)(O)CC(=O)O)[C@@H]1CC3=O)C(=O)O | 14.4 µM | > 200 µM |  |  |
